# Assay results pooled from the literature.
# Lines come from different studies, so protocols differ.
# DRD3: D(3) dopamine receptor (DRD3, Homo sapiens, UniProt P35462)
# SLC6A3: Sodium-dependent dopamine transporter (SLC6A3, Homo sapiens, UniProt Q01959)
# CA12: Carbonic anhydrase 12 (CA12, Homo sapiens, UniProt O43570)
Structure (SMILES),target,test,setting,measurement,result
Cc1[nH]c(C)c(S(=O)(=O)Nc2ccc(C(F)(F)F)c(Cl)c2)c1C(=O)O,DRD3,"G protein activation, antagonist, BRET",,IC50,19 µM
CNc1nc(I)nc2c1ncn2[C@H]1[C@H](O)[C@H](O)[C@]2(CC#N)C[C@H]12,SLC6A3,"ligand displacement, radioligand",,EC50,> 10 µM
O=C(NCc1cn(-c2ccc(Cl)cc2)nn1)c1ccc(=O)oc1,CA12,"enzyme activity, inhibitor, stopped-flow",,Ki,61.2 µM
N#CSCc1cc(=O)oc2cc(O)ccc12,CA12,"enzyme activity, inhibitor, stopped-flow",,Ki,0.0236 µM
OCc1ccccc1O[C@@H]1O[C@H](CO)[C@@H](O)[C@H](O)[C@H]1O,"Taste receptor type 2 member 16 (TAS2R16, Homo sapiens, UniProt Q9NYV7)","inositol phosphate, agonist, TR-FRET",,EC50,13000 µM
COc1ccc(OC(=O)c2ccc(=O)oc2)cc1,CA12,"enzyme activity, inhibitor, stopped-flow",,Ki,1.65 µM
N#CC[C@@]12C[C@@H]1[C@@H](n1cnc3c(NCc4cccc(Cl)c4)nc(C#Cc4ccc(Cl)s4)nc31)[C@H](O)[C@@H]2O,SLC6A3,"ligand displacement, radioligand",,Ki,1.2 µM
NCC(=O)O,"Glutamate NMDA receptor; GRIN1/GRIN2B (GRIN1/GRIN2B, Homo sapiens, UniProt Q05586+Q13224)","ion current, agonist, two-electrode voltage clamp",oocytes,EC50,0.32 µM
OC[C@@]12C[C@@H]1[C@@H](n1cnc3c(Nc4ccccc4)nc(I)nc31)[C@H](O)[C@@H]2O,SLC6A3,"ligand displacement, radioligand",,EC50,3 µM
COc1ccc(-n2cc(CNC(=O)c3ccc(=O)oc3)nn2)cc1,CA12,"enzyme activity, inhibitor, stopped-flow",,Ki,58.7 µM
Cc1[nH]c(C)c(S(=O)(=O)Nc2ccc(C(F)(F)F)c(Cl)c2)c1C(=O)N1CC[C@@H](F)C1,DRD3,"β-arrestin recruitment, antagonist",,IC50,5.1 µM
CCOC(=O)c1ccc(=O)oc1,CA12,"enzyme activity, inhibitor, stopped-flow",,Ki,92.6 µM
Cc1[nH]c(C)c(S(=O)(=O)Nc2ccc(C(=O)C(F)(F)F)c(Cl)c2)c1C(=O)N1CCC(F)(F)C1,DRD3,"G protein activation, antagonist, BRET",,IC50,14.3 µM
CCOC(=O)[C@@]12C[C@@H]1[C@@H](n1ccc3c(NCCCCCc4ccccc4)nc(C#Cc4ccccc4)nc31)[C@H](O)[C@@H]2O,SLC6A3,"ligand displacement, radioligand",,Ki,1.9 µM
Cc1ccc(-n2cc(CNC(=O)c3ccc(=O)oc3)nn2)cc1,CA12,"enzyme activity, inhibitor, stopped-flow",,Ki,57.8 µM
Cc1[nH]c(C)c(S(=O)(=O)Nc2ccc([N+](=O)[O-])c(Cl)c2)c1C(=O)N1CCC(F)(F)C1,DRD3,"β-arrestin recruitment, antagonist",,IC50,40 µM
O=C(OCc1cn(-c2ccc([N+](=O)[O-])cc2)nn1)c1ccc(=O)oc1,CA12,"enzyme activity, inhibitor, stopped-flow",,Ki,62.8 µM
Cc1[nH]c(C)c(S(=O)(=O)Nc2ccc(C(F)(F)F)c(Cl)c2)c1C(=O)N1CCN(C(=O)OC(C)(C)C)CC1,DRD3,"G protein activation, antagonist, BRET",,IC50,29 µM
O=C(Oc1ccc(Br)cc1)c1ccc(=O)oc1,CA12,"enzyme activity, inhibitor, stopped-flow",,Ki,0.91 µM
CNC(=O)[C@@]12C[C@@H]1[C@@H](n1cnc3c(Nc4ccccc4)nc(C#Cc4ccc(Cl)s4)nc31)[C@H](O)[C@@H]2O,SLC6A3,"ligand displacement, radioligand",,Ki,1.6 µM
Cc1ccc(NS(=O)(=O)c2c(C)[nH]c(C)c2C(=O)N2CCC2)cc1Cl,DRD3,"β-arrestin recruitment, antagonist",,IC50,35 µM
N#CC[C@@]12C[C@@H]1[C@@H](n1cnc3c(NC4CC4)nc(C#Cc4ccc(Cl)s4)nc31)[C@H](O)[C@@H]2O,SLC6A3,"ligand displacement, radioligand",,EC50,0.2 µM
C#CCOC(=O)c1ccc(=O)oc1,CA12,"enzyme activity, inhibitor, stopped-flow",,Ki,76.3 µM
CCOC(=O)[C@@]12C[C@@H]1[C@@H](n1cnc3c(NCCCCCc4ccccc4)nc(C#Cc4ccc(Cl)s4)nc31)[C@H](O)[C@@H]2O,SLC6A3,"ligand displacement, radioligand",,Ki,3.1 µM
Cc1[nH]c(C)c(S(=O)(=O)Nc2ccc(C(F)(F)F)c(Cl)c2)c1C(=O)N1C[C@@H](F)[C@H](F)C1 (relative stereo),DRD3,"G protein activation, antagonist, BRET",,IC50,0.58 µM
CCOC(=O)[C@@]12C[C@@H]1[C@@H](n1ccc3c(NCCCCc4ccccc4)nc(C#Cc4ccccc4)nc31)[C@H](O)[C@@H]2O,SLC6A3,"ligand displacement, radioligand",,Ki,8 µM
Cc1[nH]c(C)c(S(=O)(=O)Nc2ccc(C(F)(F)F)c(Cl)c2)c1C(=O)NCC(F)(F)F,DRD3,"G protein activation, antagonist, BRET",,IC50,4 µM
